For assay [1], the system named is Mus musculus. Put plainly: Percent increase in life span of DBA2 mice after inoculation with L1210 leukemia intravenously at a dose of 58 mg/kg per day. It counts as functional. The note with it: route intravenous.
For assay [2], the system named is Mus musculus. Put plainly: Percent increase in life span of DBA2 mice after inoculation with L1210 leukemia intravenously at a dose of 60 mg/kg per day. In kind it is functional. The conditions noted are these: route intravenous. In outline:
(§1)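 Female DBA2 mice inoculated iv on day 0 with 10^4 L1210 cells; drugs given iv as sulfate salts in physiological saline, mostly once on day 1. %ILS from all deaths and survivors as (T/C × 100) − 100; survivors scored on days 30 and 60.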

The subject of assay [3] is Mus musculus. Kind of assay: Percent increase in life span of DBA2 mice after inoculation with L1210 leukemia intravenously at a dose of 70 mg/kg per day. The note with it: route intravenous. It counts as functional. A digest of the protocol:
as §1

For assay [4], the system named is Mus musculus. Put plainly: Number of survivors on 60th day at dose 56 mg/kg/day in 10 mice implanted with P388 leukemia cell line; 2/10. In kind it is functional.
Assay [5] deals with Mus musculus. Put plainly: Number of survivors on 60th day at dose 60 mg/kg/day in 10 mice implanted with P388 leukemia cell line 1,5,9 scheduled days; 3/10. It counts as functional.
For assay [6], the system named is Mus musculus. Put plainly: Number of survivors of DBA2 mice on 30th day after inoculation with L1210 leukemia cell line intravenously at a dose of 55 mg/kg/day; 0/10. It counts as functional. The note with it: route intravenous.
In assay [7] the test system is Mus musculus. Kind of assay: Number of survivors of DBA2 mice on 30th day after inoculation with L1210 leukemia cell line intravenously at a dose of 58 mg/kg/day; 0/10. In kind it is functional. The note with it: route intravenous.
Assay [8] deals with Mus musculus. Kind of assay: Number of survivors of DBA2 mice on 30th day after inoculation with L1210 leukemia cell line intravenously at a dose of 70 mg/kg/day; 0/10. In kind it is functional. The conditions noted are these: route intravenous.
The test system of assay [9] is Mus musculus. Put plainly: Number of survivors on 60th day at dose 75 mg/kg/day in 7 mice implanted with P388 leukemia cell line for 1,8,15 scheduled days in Exp-2; 2/10. In kind it is functional.
The subject of assay [10] is Mus musculus. Kind of assay: Number of survivors on 60th day at dose 40 mg/kg/day in 10 mice implanted with P388 leukemia cell line; 4/10. It counts as functional.
Assay [11] deals with Mus musculus. Kind of assay: Number of survivors on 60th day at dose 70 mg/kg/day in 10 mice implanted with P388 leukemia cell line; 0/11. It counts as functional.
Assay [12] has as its system Mus musculus. Kind of assay: Number of survivors on 30th day at dose 56 mg/kg/day in 10 mice implanted with P388 leukemia cell line; 4/10. In kind it is functional.
Assay [13] deals with Mus musculus. Kind of assay: Number of survivors on 30th day at dose 60 mg/kg/day in 10 mice implanted with P388 leukemia cell line for 1st scheduled day; 8/10. In kind it is functional.
Assay [14] relates to Mus musculus. Kind of assay: Number of survivors on 30th day at dose 70 mg/kg/day in 10 mice implanted with P388 leukemia cell line; 5/11. It counts as functional.
Assay [15] concerns Mus musculus. Kind of assay: Number of survivors on 30th day at dose 60 mg/kg/day in 10 mice implanted with P388 leukemia cell line; 8/10. In kind it is functional.
The test system of assay [16] is Mus musculus. Put plainly: Percent increase in life span at dose 6 mg/kg/day in 7 mice implanted with P388 leukemia cell line for 1,8,15 schedule days from Exp-1. In kind it is functional.
Assay [17] has as its system Mus musculus. Put plainly: Percent increase in life span at dose 7 mg/kg/day in 9 mice implanted with P388 leukemia cell line for 1st schedule day. It counts as functional.
The subject of assay [18] is Mus musculus. Kind of assay: Number of survivors on 60th day at dose 8 mg/kg/day in 7 mice implanted with P388 leukemia cell line for 1,8.15 scheduled days from Exp-1; 0/9. It counts as functional.
The subject of assay [19] is Mus musculus. Put plainly: Number of survivors on 60th day at dose 4 mg/kg/day in 10 mice implanted with P388 leukemia cell line; 0/9. In kind it is functional.
In assay [20] the test system is Mus musculus. Kind of assay: Number of survivors on 30th day at dose 5 mg/kg/day in 9 mice implanted with P388 leukemia cell line; 1/9. It counts as functional.
Assay [21] concerns Mus musculus. Kind of assay: Number of survivors on 30th day at dose 8 mg/kg/day in 10 mice implanted with P388 leukemia cell line; 8/10. It counts as functional.
Assay [22] deals with Mus musculus. Put plainly: Number of survivors on 60th day at dose 7 mg/kg/day in 9 mice implanted with P388 leukemia cell line; 0/9. It counts as functional.
Assay [23] concerns Mus musculus. Put plainly: Number of survivors of DBA2 mice on 30th day after inoculation with L1210 leukemia cell line intraperitoneally at a dose of 4 mg/kg/day; 0/10. It counts as functional. The conditions noted are these: route intraperitoneal.
The subject of assay [24] is Mus musculus. Put plainly: Number of survivors on 30th day at dose 4 mg/kg/day in 10 mice implanted with P388 leukemia cell line;5/10. In kind it is functional.
The test system of assay [25] is Mus musculus. Put plainly: Number of survivors on 60th day at dose 7 mg/kg/day in 9 mice implanted with P388 leukemia cell line;0/9. It counts as functional.
In assay [26] the test system is Mus musculus. Kind of assay: Percent increase in life span of BDF1 mice after inoculation with P388 leukemia intraperitoneally at a dose of 4 mg/kg per day. The note with it: P388, ip.
The test system of assay [27] is Mus musculus. Kind of assay: Percent increase in life span of DBA2 mice after inoculation with L1210 leukemia intravenously at a dose of 5.5 mg/kg per day. In kind it is functional. The note with it: route intravenous.
Assay [28] deals with Mus musculus. Put plainly: Number of survivors of DBA2 mice on 30th day after inoculation with L1210 leukemia cell line intravenously at a dose of 5.5 mg/kg/day; 0/10. In kind it is functional. The conditions noted are these: route intravenous.
Assay [29] deals with Mus musculus. Kind of assay: Number of survivors of DBA2 mice on 30th day after inoculation with L1210 leukemia cell line intravenously at a dose of 6.5 mg/kg/day; 0/10. It counts as functional. The note with it: route intravenous.
The test system of assay [30] is Mus musculus. Put plainly: Percent increase in life span of DBA2 mice after inoculation with L1210 leukemia intravenously at a dose of 1 mg/kg per day. It counts as functional. The note with it: route intravenous.
Assay [31] concerns Mus musculus. Put plainly: Number of survivors on 30th day at dose 1.5 mg/kg/day in 10 mice implanted with P388 leukemia cell line; 0/10. In kind it is functional.
For assay [32], the system named is Mus musculus. Put plainly: Number of survivors of DBA2 mice on 30th day after inoculation with L1210 leukemia cell line intravenously at a dose of 3.5 mg/kg/day; 0/10. It counts as functional. The conditions noted are these: route intravenous.
In assay [33] the test system is Mus musculus. Kind of assay: Number of survivors of DBA2 mice on 60th day after inoculation with L1210 leukemia cell line intravenously at a dose of 3.5 mg/kg/day; 0/10. It counts as functional. The note with it: route intravenous.
The test system of assay [34] is Mus musculus. Kind of assay: Number of survivors on 30th day at dose 0.5 mg/kg/day in 10 mice implanted with P388 leukemia cell line; 0/10. It counts as functional.
In assay [35] the test system is Mus musculus. Kind of assay: Number of survivors on 60th day at dose 2 mg/kg/day in 10 mice implanted with P388 leukemia cell line for 1st scheduled day; 0/10. It counts as functional.
The subject of assay [36] is Mus musculus. Put plainly: Number of survivors on 60th day at dose 2 mg/kg/day in 7 mice implanted with P388 leukemia cell line for 1,8,15 scheduled days; 0/11. It counts as functional.
Assay [37] relates to Mus musculus. Kind of assay: Number of survivors on 60th day at dose 2.5 mg/kg/day in 10 mice implanted with P388 leukemia cell line; 0/10. It counts as functional.
The test system of assay [38] is Mus musculus. Kind of assay: Number of survivors of DBA2 mice on 30th day after inoculation with L1210 leukemia cell line intraperitoneally at a dose of 2.5 mg/kg/day; 0/10. It counts as functional. The note with it: route intraperitoneal.
Assay [39] relates to Mus musculus. Put plainly: Number of survivors on 30th day at dose 3 mg/kg/day in 10 mice implanted with P388 leukemia cell line; 0/9. In kind it is functional.
The subject of assay [40] is Mus musculus. Kind of assay: Number of survivors on 30th day at dose 5 mg/kg/day in 10 mice implanted with P388 leukemia cell line; 0/10. It counts as functional.

In general, ILS refers to how much longer treated animals lived than controls. A low value points to little gain in survival.

`CCOC(=O)[C@H](Cc1c[nH]c2ccccc12)NC(=O)[C@@]1(O)[C@H](O)[C@]2(CC)C=CCN3CC[C@@]4(c5cc([C@@]6(C(=O)OC)C[C@H]7C[N@](CCc8c6[nH]c6ccccc86)C[C@](O)(CC)C7)c(OC)cc5N(C)[C@@]14C)[C@@H]32`: the ILS at 58 mg/kg/day in the assay on Mus musculus [1] is 48.7%. For the same molecule, in the assay on Mus musculus [2], the increase in lifespan (ILS) at 60 mg/kg/day was found to be 58%. This molecule also had an ILS at 70 mg/kg/day with Mus musculus [3] of 61.8%. The Survivors with Mus musculus [4] is 2; in the assay on Mus musculus [5] it was 3; in the assay with Mus musculus [6], 0; with Mus musculus [7], 0; with Mus musculus [8], 0; with Mus musculus [9], 2. Besides, the Survivors in the assay on Mus musculus [10] is reported as 4; in the assay on Mus musculus [11], 0; in the assay with Mus musculus [12] it was 4; with Mus musculus [13], 8; in the assay on Mus musculus [14] it was 5; in the assay with Mus musculus [15] it was 8.

For the molecule `CCOC(=O)[C@@H](NC(=O)[C@@]1(O)[C@H](O)[C@]2(CC)C=CCN3CC[C@@]4(c5cc([C@@]6(C(=O)OC)C[C@H]7C[N@](CCc8c6[nH]c6ccccc86)C[C@](O)(CC)C7)c(OC)cc5N(C)[C@@]14C)[C@@H]32)[C@@H](C)CC`, the ILS at 6 mg/kg/day in the assay with Mus musculus [16] is 150%. Also, the ILS at 7 mg/kg/day in the assay with Mus musculus [17] is 37%. The Survivors with Mus musculus [18] was found to be 0; with Mus musculus [19] it was 0; with Mus musculus [20] it was 1; with Mus musculus [21], 8; in the assay on Mus musculus [22], 0.

Turning to `CC[C@]1(O)C[C@@H]2CN(CCc3c([nH]c4ccccc34)[C@@](C(=O)OC)(c3cc4c(cc3OC)N(C)[C@H]3[C@@](O)(C(=O)OC)[C@H](OC(C)=O)[C@]5(CC)C=CCN6CC[C@]43[C@@H]65)C2)C1` [VINBLASTINE], the Survivors with Mus musculus [23] is 0; in the assay on Mus musculus [24], 5; in the assay with Mus musculus [25], 0. This molecule also displayed an ILS at 4 mg/kg/day in the assay with Mus musculus [26] of 0%.

Take `CC[C@]1(O)C[C@H]2CN(CCc3c([nH]c4ccccc34)[C@@](C(=O)OC)(c3cc4c(cc3OC)N(C=O)[C@H]3[C@@](O)(C(=O)OC)[C@H](OC(C)=O)[C@]5(CC)C=CCN6CC[C@]43[C@@H]65)C2)C1` [VINCRISTINE]: the ILS at 5.5 mg/kg/day in the assay with Mus musculus [27] was 26.6%. Further, the Survivors in the assay with Mus musculus [28], in the assay with Mus musculus [29], with Mus musculus [31], with Mus musculus [32], in the assay with Mus musculus [33] and in the assay with Mus musculus [34] was 0 each time. The ILS at 1 mg/kg/day in the assay with Mus musculus [30] stood at 10.7%.

`CC[C@]1(O)C[C@@H]2CN(CCc3c([nH]c4ccccc34)[C@@](C(=O)OC)(c3cc4c(cc3OC)N(C)[C@H]3[C@@](O)(C(N)=O)[C@H](O)[C@]5(CC)C=CCN6CC[C@]43[C@@H]65)C2)C1` [VINDESINE]: the Survivors in the assay with Mus musculus [35], in the assay with Mus musculus [36], in the assay on Mus musculus [37], with Mus musculus [38], in the assay with Mus musculus [39] and in the assay on Mus musculus [40] was 0 each time.

For the origin of these results see ChEMBL document CHEMBL1122917, “Vinblastin-23-oyl amino acid derivatives: chemistry, physicochemical data, toxicity, and antitumor activities against P388 and L1210 leukemias” (J Med Chem, 1985).
